Experimental data gathered from unrelated publications.
Lines come from different studies, so protocols differ.
Target: Serine/threonine-protein kinase OSR1 (OXSR1, Homo sapiens, UniProt O95747)

Compound	test	conditions	measurement	result
C[C@H]1CC[C@H](n2c3cnccc3c3cnc(Nc4ccc5c(n4)CCN(C(=O)CO)C5)nc32)CC1	cell-free assay	1 µM	remaining signal	100%
C=CC(=O)N1CCC([C@@H]2CCNc3c(C(N)=O)c(-c4ccc(Oc5ccccc5)cc4)nn32)CC1	enzyme activity, inhibitor	1 µM	inhibition	0%
C#Cc1cc(-c2cc(Nc3nc(N[C@@H](C)c4ccc(F)cn4)ncc3Cl)n[nH]2)ccc1C=O	enzyme activity, inhibitor	0.2 µM	inhibition	18.2%
CO[C@@H]1[C@H](N(C)C(=O)c2ccccc2)C[C@H]2O[C@]1(C)n1c3ccccc3c3c4c(c5c6ccccc6n2c5c31)C(=O)NC4	enzyme activity, inhibitor	1 µM	inhibition	24%
Cc1cc(O)c(-c2ccc([C@@H](C)CN(C)C)cc2)c2c1[nH]c(=O)c1sccc12	enzyme activity, inhibitor	0.1 µM	inhibition	6.5%
CCCCC(=O)Nc1ccc(-c2ccc3ncn(CCC)c(=O)c3c2)cn1	binding, competition with immobilised ligand	0.5 µM	remaining binding	100%
Cc1ccc(NC(=O)c2ccnc(C(F)(F)F)c2)cc1-c1cc(OCCO)nc(N2CCOCC2)c1	binding	1 µM	remaining binding	89%
CC(C)S(=O)(=O)c1ccc2nccc(Nc3ccc4sc(C5CCCC5)nc4c3)c2c1	enzyme activity, inhibitor	1 µM	activity vs control	108%
